Values joined by “and” are separate entries in the source; they are usually repeats but may differ in a detail not shown here. Identical values can stand only once. “Also recorded” adds a separate entry of the source. Like-named read-outs stand apart in the source and are kept apart here.
What was measured:
[1] = test system: SD rats; conditions: cited from earlier work
[2] = test system: SGLT2; conditions: cited from earlier work
[3] = test system: CD-1 mice; conditions: 2-year study; cited from earlier work
[4] = cited from earlier work
[5] = test system: peripheral blood lymphocytes; conditions: up to 200 mg/kg per day for 1 month
[6] = test system: primary hepatocyte cultures; conditions: single oral dose up to 700 mg/kg
[7] = test system: Escherichia coli strain WP2 uvrA; conditions: maximum concentrations (≤5,000 μg/plate) with or without metabolic activation
[8] = test system: EJ-1 tumor xenografts; assay: In vivo mouse xenograft study, EJ-1; design: species or system athymic nude mice
[9] = test system: Harlan SD rats
[10] = 2-year rodent carcinogenicity studies
[11] = test system: bone marrow polychromatic erythrocytes
[12] = chronic toxicology studies; cited from earlier work
[13] = test system: CD-1 mice; conditions: for carcinogenicity: oral gavage up to 24 months
[14] = test system: more than 330 receptors, enzymes, ion channels, and transporters; conditions: cited from earlier work
[15] = test system: hormone receptors; conditions: cited from earlier work
[16] = in vivo; conditions: both, Sprague-Dawley, rat, plasma, po, 200 mg/kg per day
[17] = test system: Salmonella typhimurium stains TA98, TA100, TA1535, and TA1537; conditions: maximum concentrations (≤5,000 μg/plate) with or without metabolic activation
[18] = test system: liver, skeletal muscle, kidney, and adipose tissues; conditions: male ZDF rats vs vehicle
[19] = Urinary exposure extrapolations from bridging studies; assay type: in vivo; conditions: mice, rats, and dogs
[20] = human plasma after 10 mg MRHD of dapagliflozin; cited from earlier work
[21] = test system: Beagle dogs
[22] = test system: Chinese hamster ovary (CHO) cells
[23] = human subjects, 10 mg dose; cited from earlier work
[24] = cited from earlier work; remark: listed apart in the source
[25] = test system: human bladder transitional cell carcinoma (TCC) cell lines (T24, TCCSUP, UM-UC-3, J82, SW780, and EJ-1); assay: In vitro cell proliferation of bladder TCC cell lines with test compounds; assay type: cell-based; conditions: 0.2, 2, 20 μg/mL, serum-free medium, 72 h
In short: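 Low-passage TCC lines (<6 months from thaw) were seeded at 20,000 or 40,000 cells/well in RPMI 1640 + 10% FBS. After 24 h adherence and 24 h serum-free, cells got medium-only vehicle or test compound (0.2, 2, 20 μg/mL) serum-free for 72 h. Controls were a return to 10% FBS and continuous serum. Percent confluence was imaged every 2 h to build growth curves.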

[26] = test system: TCC cell lines (T24, TCCSUP, UM-UC-3, J82, and SW780); assay: In vitro cell proliferation of bladder TCC cell lines with increasing glucose; assay type: cell-based, human
In short: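 Five TCC lines seeded at 40,000 or 80,000 cells/well in RPMI 1640 with 10% FBS, glucose set to 11 (control), 25, 35 or 50 mM. Cells were incubated 145 h in the incubator with live-cell imaging. Percent confluence was read every 2 h and growth curves were built over 145 h.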

Structure (SMILES): Cc1ccc([C@@H]2O[C@H](CO)[C@@H](O)[C@H](O)[C@H]2O)cc1Cc1ccc(-c2ccc(F)cc2)s1 [canagliflozin]
- exposure multiple with increased incidence of neoplasms of the adrenals [1]: ≥ 12 ×
- exposure multiple with increased incidence of neoplasms of the renal tubules [1]: ≥ 12 ×
- selectivity for SGLT2 than for SGLT1 [2]: 200 ×
- exposure multiple of clinical exposures [3]: 14 ×
- incidence of neoplasms or preneoplastic lesions [3]: did not increase the incidence

Structure (SMILES): CCOc1ccc(Cc2cc([C@@H]3O[C@H](CO)[C@@H](O)[C@H](O)[C@H]3O)ccc2Cl)cc1 [dapagliflozin, (2S,3R,4R,5S,6R)-2-[4-chloro-3-(4-ethoxybenzyl)phenyl]-6-(hydroxymethyl)tetrahydro-2H-pyran-3,4,5-triol]
- overall incidence of malignancies and unspecified tumors ([4]; July 15, 2011 cutoff (control 1.4%)): 1.5%
- urinary bladder tumors, incidence rate ([4]; dapagliflozin groups (placebo 0.03)): 0.15
- urinary bladder tumors, number of cases ([4]; dapagliflozin groups (placebo 1)): 9
- bladder cancer cases, percent of patients ([4]; of 5,501 patients, July 15, 2011 cutoff): 0.16%
- AUC multiple of MRHD [5]: ≤ 2,602 × MRHD
- C max multiple of MRHD [5]: ≤ 544 × MRHD
- clastogenicity in peripheral blood lymphocytes [5]: no evidence of clastogenicity
- unscheduled DNA synthesis [6]: did not induce an increase
- bacterial reverse-mutation assay [7]: negative
- selectivity for SGLT2 than for SGLT1 [2]: 1,200 ×
- body weight of treated animals ([8]; EJ-1 and UM-UC-3 xenograft mice): no effect
- exposure multiple of human clinical exposures ([8]; EJ-1 and UM-UC-3 xenograft mice, parent): up to 75 ×
- growth of tumor xenografts ([8]; mouse, in vivo): no effect; also recorded: similar
- carcinogenicity ([9]; doses up to 10 mg/kg per day): not carcinogenic
- exposure (AUC) multiple relative to human AUC at 10 mg ([9]; females 0.5 mg/kg per day): ~9 ×
- exposure (AUC) multiple relative to human AUC at 10 mg ([9]; females 2 mg/kg per day): ~34 ×
- microscopic changes in the kidney ([9]; males only): exacerbation in severity of CPN and increased incidence and severity of minimal to marked atypical hyperplasia of renal cortical tubules
- neoplasms affecting the renal tubules, adrenal gland, or testicular Leydig cells ([9]; rat, in vivo): no dapagliflozin-related neoplasms
- tumors or preneoplastic lesions in the urinary bladder ([9]; rat, in vivo): no indications of any dapagliflozin-related tumors or preneoplastic lesions
- levels of urinary glucose [10]: ~200 mM
- bone marrow micronucleus genotoxicity ([11]; 2 weeks, up to 250 mg/kg per day): not genotoxic
- bone marrow micronucleus genotoxicity ([11]; 3 days, up to 700 mg/kg per day): not genotoxic
- levels of urinary glucose [12]: 400 to 500 mM
- exposure (AUC) multiple relative to human AUC at 10 mg ([13]; females 2 mg/kg per day): ~11 ×
- exposure (AUC) multiple relative to human AUC at 10 mg ([13]; females 10 mg/kg per day): ~52 ×
- exposure (AUC) multiple relative to human AUC at 10 mg ([13]; females 20 mg/kg per day): ~105 ×
- carcinogenicity ([13]; females, doses ≤20 mg/kg per day): not carcinogenic
- incidence of background tumors or time to onset ([13]; lymphoreticular, uterus and cervix, lung, liver neoplasms): did not increase the incidence
- urinary bladder hyperplasia versus control ([13]; male mice): did not increase urinary bladder hyperplasia
- exposure (AUC) multiple relative to human AUC at 10 mg ([13]; males 5 mg/kg per day): approximately 4 ×
- exposure (AUC) multiple relative to human AUC at 10 mg ([13]; males 15 mg/kg per day): ~14 ×
- exposure (AUC) multiple relative to human AUC at 10 mg ([13]; males 40 mg/kg per day): ~72 ×
- carcinogenicity ([13]; males, doses ≤40 mg/kg per day): not carcinogenic
- off-target interactions [14]: no off-target interactions
- binding to hormone receptors [15]: did not bind
- Cmax [16]: 63 to 74 µg/mL
- bacterial reverse-mutation assay [17]: negative
- probe sets showing significant changes [18]: less than 1%
- extrapolated urinary concentrations relative to humans [19]: > 700 ×
- maximum observed plasma concentration (C max) [20]: 0.136 µg/mL
- proliferative or hyperplastic changes of the urinary bladder ([21]; 1 year): did not show dapagliflozin-related proliferative or hyperplastic changes
- exposure multiple of human clinical exposure ([21]; 1 year, supratherapeutic doses): > 3,300 × and > 3,000 ×
- urinary glucose excretion ([21]; treated dogs (control 5–13 mg per day)): 8,711–32,200 mg per day
- level that produced cytogenetic alterations in vitro [22]: 100 µg/mL
- chromosomal aberration induction ([22]; absence of S9 stimulation): negative
- clastogenic concentrations relative to total C max in humans with MRHD 10 mg ([22]; with metabolic stimulation): ≥ 735 times
- urinary glucose, mean [23]: 166 mM
- oral bioavailability [24]: good
- volume of distribution [24]: high
- in vitro TCC proliferation [25]: did not affect

Structure (SMILES): OC[C@H]1OC(O)[C@H](O)[C@@H](O)[C@@H]1O (some centres unmarked) [glucose]
- reduction of growth ([26]; J82, 25 mM): 37%
- growth ([26]; SW780, 25 mM): did not substantially alter
- growth ([26]; T24, 25 mM): did not substantially alter
- reduction of growth ([26]; T24, 35 mM): 83%
- reduction of growth ([26]; TCCSUP, 25 mM): 42%
- reduction of growth ([26]; UM-UC-3, 25 mM): 73%
- growth ([26]; all cell lines at 35 mM and 50 mM, except T24 at 35 mM): completely inhibited
